Results taken from PMC11376197 (Chemical Science, 2024).

How the values were obtained:
Assay in all cases: Cell viability assay
[1] = system: MRC-5 (non-cancerous lung fibroblasts); assay type: cell-based; conditions: read-out: IC50 MRC-5; 96 h of incubation
Procedure, shortened: (§1)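 Cell lines were exposed to test compounds for 96 h, with cisplatin as a reference. Complexes came from DMSO stocks and cisplatin from water stocks. Antiproliferative activity is expressed as IC50.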

[2] = system: A2780 (cisplatin-sensitive ovarian cancer cells); assay type: cell-based, human; conditions: read-out: IC50 A2780; 96 h of incubation
Procedure, shortened: as §1

[3] = system: OVCAR-3 (high-grade serous ovarian cancer cells); assay type: cell-based, human; conditions: read-out: IC50 OVCAR-3; 96 h of incubation
Procedure, shortened: as §1

[4] = system: HCT116 (colon cancer cells); assay type: cell-based, human; conditions: read-out: IC50 HCT116; 96 h of incubation
Procedure, shortened: as §1

## N.N.[Cl][Pt][Cl] [Cisplatin]
[1]
  IC50: 2 ± 1 µM
[2]
  IC50: 0.6 ± 0.2 µM
[3]
  IC50: 3.1 ± 0.2 µM
[4]
  IC50: 7.9 ± 0.8 µM
